Screens deposited in PubChem by Johns Hopkins Ion Channel Center.
hERG rescue: compounds protecting human hERG from proarrhythmic drug block; Q12809; CHO-hERG, FluxOR thallium flux, dofetilide IC70 present; activation (rescue from dofetilide block), less the hit threshold, % at 10 µM; 0.51% of 310,000 active; AID 1511;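 active means activation above the mean of controls blocked by dofetilide plus 5 SD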;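 further: thallium influx through hERG after potassium depolarization seen as dye fluorescence rise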
KCNQ1 act: human KCNQ1 channel potentiation or activation; P51787; CHO-K1 KCNQ1, thallium flux FluxOR fluorescence; stronger effect = higher value; B-score at 10 µM; 0.35% of 310,000 active; AID 2648;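 active means fluorescence ratio B-score, a plate-corrected score, at least three library SD, with initial intensity B-score within 5 SD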
Target sequence (P51787 whole entry, looked up): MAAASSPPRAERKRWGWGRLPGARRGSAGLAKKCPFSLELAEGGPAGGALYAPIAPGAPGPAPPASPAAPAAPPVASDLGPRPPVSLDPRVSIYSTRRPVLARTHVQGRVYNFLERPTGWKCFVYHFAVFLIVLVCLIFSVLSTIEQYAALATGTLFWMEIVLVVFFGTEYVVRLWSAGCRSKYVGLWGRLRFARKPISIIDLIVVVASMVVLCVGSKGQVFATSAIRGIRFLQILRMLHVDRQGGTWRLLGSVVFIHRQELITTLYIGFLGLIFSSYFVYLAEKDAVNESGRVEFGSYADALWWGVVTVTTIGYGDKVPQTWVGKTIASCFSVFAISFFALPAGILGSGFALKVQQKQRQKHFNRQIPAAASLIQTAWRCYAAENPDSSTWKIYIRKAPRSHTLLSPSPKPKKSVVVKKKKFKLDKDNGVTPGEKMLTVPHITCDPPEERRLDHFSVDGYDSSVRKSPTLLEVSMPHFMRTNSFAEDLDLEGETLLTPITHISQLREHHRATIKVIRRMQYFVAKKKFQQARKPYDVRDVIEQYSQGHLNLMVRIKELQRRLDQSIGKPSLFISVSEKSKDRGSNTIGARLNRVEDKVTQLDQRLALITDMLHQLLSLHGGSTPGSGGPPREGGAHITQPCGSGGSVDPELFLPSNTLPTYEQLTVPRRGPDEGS
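Medium – assay buffer, equal DMSO in all wells · Material – CHO-K1 cell line with stable KCNQ1 potassium channel expression · Signal – kinetic FluxOR thallium fluorescence, 10-s 1-Hz baseline, 110-s post-stimulus read · Compound – single concentration per compound, DMSO matched to controls · Schedule – 37 °C overnight plating, 90-min dark dye load, 20-min compound pretreatment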
KCNQ1 block: inhibitors of human KCNQ1 potassium channel. 1.3% of 310,000 active. B-score at 10 µM. P51787. CHO-K1 KCNQ1, FluxOR thallium flux fluorescence; stronger effect = higher value;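 active means compounds whose thallium flux B-score, printed positive for inhibition, exceeds three library SD while starting fluorescence stays within three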;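 further: channel opened by potassium depolarization with thallium stimulus after 20 min compound exposure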
KCNK9 inh: inhibitors of human KCNK9 two-pore domain potassium channel; Q9NPC2; B-score at 10 µM; 1.2% of 310,000 active; HEK293 KCNK9, FluxOR thallium flux fluorescence; stronger effect = lower value;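 active means ratio B-score over 3 SD below the library mean, with starting fluorescence within 5 SD of its mean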;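 further: negative B-score means less thallium flux so channel inhibition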
Kir21 block: inhibitors of mouse Kir2.1 inward-rectifier potassium channel | P35561 | HEK293-Kir2.1, FluxOR thallium flux fluorescence; stronger effect = lower value | B-score at 10 µM | 0.85% of 310,000 active;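 active means fluorescence ratio B-score at or below minus 3 SD of library scores, with starting-brightness B-score within 2 SD, cut at about -4.2 in these data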;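 further: channel flux triggered by added potassium and thallium sulfate stimulus; B-score of peak minus minimum fluorescence over baseline after thallium stimulus; more negative B-score means stronger Kir2.1 block with less thallium influx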
KCNK3 inh: human KCNK3 channel inhibition, primary screen | O14649 | CHO-KCNK3 thallium flux, FluxOR fluorescence; stronger effect = lower value | B-score at 10 µM | 0.84% of 340,000 active;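 active means B-score under library mean minus 4 SD, starting fluorescence ratio at most library mean plus 5 SD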;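 further: more negative B-score means stronger inhibition of thallium flux through KCNK3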
Numbers stand for hits; 0 = inactive; - = no result given. Sampled rows, rich in hits. Any-hit rate of the full collection: about 3.8%.

SMILES | hERG rescue | KCNQ1 act | KCNQ1 block | KCNK9 inh | Kir21 block | KCNK3 inh
O=c1c(-c2cccc([N+](=O)[O-])c2)[n+]([O-])c2ccccc2n1O | 0 | 0 | 0 | 0 | 0 | 0
COCC1CCCN(C(=O)c2cc(COc3ccc4ncccc4c3)on2)C1 (stereo not drawn) | 0 | 0 | 6 | 0 | 0 | 0
CC1c2ccsc2CCN1S(=O)(=O)c1cccs1 (stereo not drawn) | 0 | 0 | 0 | 0 | -6.2 | 0
CCn1c(CNc2cccc(Cl)c2)nnc1SCC(=O)OC1CCCCC1 | 0 | 0 | 0 | 0 | -5.1 | 0
COc1ccccc1C(CC(=O)Nc1ccc(Cl)cc1)c1ccc(OC(C)C)cc1 (stereo not drawn) | 0 | 0 | 0 | 0 | 0 | 0
CC(OC(=O)c1nn(C)c(=O)c2ccccc12)C(=O)NCc1ccc2c(c1)OCO2 (stereo not drawn) | 0 | 0 | 0 | 0 | 0 | 0
COc1ccc(NC(=O)CC2CCCC2)cc1S(=O)(=O)N1CCCCC1 | 0 | 0 | 0 | 0 | 0 | 0
CSc1nc2c(c(=O)[nH]c(=O)n2C)n1Cc1ccccc1 | 0 | 0 | 0 | 0 | 0 | 0
CCCC(=O)C1=C(O)C(C(=O)OC)C(C)(C)CC1=Nc1cccc2ccccc12 (stereo not drawn) | 0 | 0 | 6 | 0 | 0 | 0
CC1(c2nnc(-c3ccc(F)cc3)o2)CC(c2c(Cl)cccc2Cl)=NO1 (stereo not drawn) | 0 | 0 | 0 | 0 | 0 | 0
COCc1cc(C)nc(SCc2ccc(F)cc2)c1C#N | 0 | 0 | 0 | 0 | 0 | 0
CCOCCCN(C(=O)c1snc(C(N)=O)c1N)C(C(=O)NC(C)(C)C)c1ccc(Cl)cc1 (stereo not drawn) | 0 | 0 | 0 | 0 | 0 | 0
COC(=O)/C=C/S(=O)(=O)c1ccc(NC(C)=O)cc1 | 0 | 0 | 6 | 0 | 0 | 0
N=C1S/C(=C\c2ccco2)C(=O)N1c1nccs1 | 0 | 9 | 0 | 0 | 0 | 0
COc1ccccc1OCCSc1nc2ccccc2n1CCO | 0 | 0 | 0 | 0 | -4.26 | 0
CN1CCCC(OC(=O)c2cc(Cl)cc(Cl)c2)C1 (stereo not drawn) | 0 | 0 | 0 | 0 | -4.26 | 0
O=C(NC(=S)Nc1ccc2c(c1)OCCO2)c1cccc2ccccc12 | 0 | 0 | 0 | 0 | 0 | 0
S=c1[nH]c2cc(Cl)ccc2s1 | 55 | 74 | 0 | 0 | 0 | 0
CCN(CC)CCNC(C(=O)Nc1ccc([N+](=O)[O-])cc1Br)c1ccccc1 (stereo not drawn) | 0 | 0 | 0 | 0 | 0 | 0
CCCCn1c(NC(=O)c2ccc(F)cc2)c(C#N)c2nc3ccccc3nc21 | 0 | 0 | 6 | 0 | 0 | -
CC(=O)Nc1ccc(-c2ccc(NC(C)=O)c(O)c2)cc1O | 0 | 0 | 0 | 0 | 0 | 0
COc1ccccc1CNC(=O)c1cccc(C)c1[N+](=O)[O-] | 0 | 0 | 0 | 0 | 0 | 0
Cc1ccn2c(/C=N/OCc3ccc(F)cc3)c(-c3ccc(Cl)cc3)nc2c1 | 0 | 0 | 0 | -7.41 | 0 | 0
CCCCn1c(N)c(N(CC(C)C)C(=O)CN(C)S(=O)(=O)c2ccc(C)cc2)c(=O)[nH]c1=O | 0 | 0 | 0 | 0 | 0 | 0
O=C1OC(c2ccc(O)cc2)(c2ccccc2O)c2ccccc21 (stereo not drawn) | - | - | - | - | - | 0
SMILES | hERG rescue | KCNQ1 act | KCNQ1 block | KCNK9 inh | Kir21 block | KCNK3 inh
O=C(CNC(=O)Cc1ccccc1)NCC(=O)OCc1ccccc1 | 0 | 0 | 0 | 0 | 0 | 0
CCOC(=O)C1=C(C)N=c2s/c(=C\c3ccc(OCC(=O)O)cc3)c(=O)n2C1c1ccc(Cl)cc1 (stereo not drawn) | 0 | 0 | 7 | 0 | 0 | 0
COC(=O)[C@@H](c1ccccc1)N(C)S(=O)(=O)c1cccc(S(=O)(=O)N(C)[C@@H](C(=O)OC)c2ccccc2)c1 | 0 | 0 | 0 | -7 | 0 | 0
CCOC(=S)NC(=O)c1sc2ccccc2c1Cl | 22.2 | 96 | 0 | 0 | 0 | 0
CCC(=O)N(CCN1CCOCC1)Cc1cc2cc3c(cc2nc1Cl)OCO3 | 0 | 0 | 0 | 0 | 0 | 0
CN(C)C(CNC(C(=O)Nc1ccc([N+](=O)[O-])cc1Br)c1ccccc1)c1ccccc1 (stereo not drawn) | 0 | 0 | 9 | 0 | 0 | 0
COc1ccc(CN(C)CC2CCCN(CCc3ccccc3C)C2)cc1O (stereo not drawn) | 0 | 0 | 0 | 0 | -8.8 | 0
CC(O)CNc1nc2ccccc2n1-c1ncnc2sc3c(c12)CCC3 (stereo not drawn) | 0 | 0 | 0 | 0 | -7.62 | 0
CS(=O)(=O)c1ccc(Cl)c(NC(=O)C2CC(=O)N(c3ccc4c(c3)OCCO4)C2)c1 (stereo not drawn) | 0 | 0 | 0 | 0 | 0 | 0
CC1CC(C)CN(C(=O)c2cccc(S(=O)(=O)Nc3cc(C(F)(F)F)ccc3Cl)c2)C1 (stereo not drawn) | 0 | 0 | 7 | 0 | 0 | 0
CC(=O)CC1OC(=O)C(Br)=C1NCc1ccccc1 (stereo not drawn) | 0 | 0 | 6 | 0 | 0 | 0
CN(C)C(=O)c1cc(Cl)ccc1Sc1cc(Cl)ccc1Cl | 0 | 0 | 0 | 0 | -5.4 | 0
Cn1c(=O)c(C#N)c(-c2ccc(F)cc2)c2cc(C(=O)c3cc(Cl)cc(Cl)c3O)cnc21 | 0 | 0 | 11 | 0 | 0 | 0
CCN1CC=C2C(C1)C(c1ccc(Cl)s1)C(C#N)=C(N)C2(C#N)C#N (stereo not drawn) | 0 | 0 | 11 | 0 | 0 | 0
COc1ccc(N2CCN(S(=O)(=O)CCNC(=O)CCCc3ccccc3)CC2)cc1 | 0 | 0 | 0 | 0 | 0 | 0
N#Cc1cc2c(nc1SCC(O)CS(=O)(=O)Cc1ccccc1)CCCC2 (stereo not drawn) | 0 | 0 | 0 | 0 | 0 | 0
CC(C)CC(C(=O)NC1CCCC1)N(Cc1ccc2c(c1)OCO2)C(=O)c1snc(C(N)=O)c1N (stereo not drawn) | 0 | 0 | 6 | 0 | 0 | 0
Cc1ccc(N(C)S(=O)(=O)c2cccc(C(=O)Nc3ccc(C)cn3)c2)cc1 | 0 | 0 | 0 | 0 | 0 | 0
C/C(N)=C(/C#N)C(=O)COC(=O)c1ccc(C)c(S(=O)(=O)N2CCCCC2)c1 | 0 | 0 | 0 | 0 | 0 | 0
Cc1ccc2nnnc(-c3ccccc3)c2c1 | 0 | 0 | 0 | 0 | 0 | 0
CCCC(=O)Nc1cccc(S(=O)(=O)N(C)c2ccccc2)c1 | 0 | 0 | 0 | 0 | 0 | 0
COc1cc(OC)c(CN2CCCCCCC2)cc1Br | 0 | 0 | 0 | 0 | 0 | 0
O=C(NC1CCCC1)C1CCC(CNS(=O)(=O)c2ccc(F)cc2)CC1 (stereo not drawn) | 0 | 0 | 0 | 0 | 0 | 0
COc1ccc(C(=O)CC(=O)C(=O)Nc2ccc(C)c(Cl)c2)cc1 | 17 | 9 | 0 | 0 | 0 | 0
COc1cc(C)c(Cl)cc1S(=O)(=O)N1CCCC1 | 0 | 0 | 0 | 0 | 0 | 0
O=c1c(-c2ccc(Cl)cc2)[n+]([O-])c2ccccc2n1O | 40.2 | 32 | 0 | 0 | 0 | 0
Cc1c(C)n(Cc2ccc(F)cc2)c2ccc(C(=O)N3CCN(c4ccccn4)CC3)cc12 | 0 | 0 | 6 | 0 | 0 | 0
CN(c1ccccc1)S(=O)(=O)c1cccc(NC(=O)c2ccc(Cl)c([N+](=O)[O-])c2)c1 | - | - | - | - | - | -11.3
Oc1c(CN2CCOCC2)cc(-c2ccccc2)cc1CN1CCOCC1 | 35 | 0 | 0 | 0 | 0 | 0
